Test results from ChEMBL document CHEMBL4689842, “EUbOPEN Chemogenomics Library wave 1” (2021).

Tested on: U2OS
Experiment: Multiplex assay against U2OS
Type: toxicity, cell-based
Details: human
How it was run: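 Live cells carried four stains from seeding: Hoechst33342, BioTracker Green Microtubule Cytoskeleton Dye, MitoTracker Red and Annexin V Alexa Fluor 680. They were imaged on a CQ1 microscope at 37°C and 5% CO2 after compound addition. Using CellPathfinder machine-learning gating, cells were split into Hoechst high-intensity objects or normal cells, normal cells into healthy, pyknosed or fragmented nuclei, and pyknosed cells into mitotic or apoptotic; tubulin, mitochondrial-mass and membrane-permeability phenotypes are per cents of healthy-nucleus cells.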

[1] = 12 h, 1 µM, compound concentration 1 uM, replicate 1
[2] = 12 h, 1 µM, compound concentration 1 uM, replicate 2
[3] = 12 h, 10 µM, compound concentration 10 uM, replicate 1
[4] = 12 h, 10 µM, compound concentration 10 uM, replicate 2
[5] = 24 h, 1 µM, compound concentration 1 uM, replicate 1
[6] = 24 h, 1 µM, compound concentration 1 uM, replicate 2
[7] = 24 h, 10 µM, compound concentration 10 uM, replicate 1
[8] = 24 h, 10 µM, compound concentration 10 uM, replicate 2
[9] = 48 h, 1 µM, compound concentration 1 uM, replicate 1
[10] = 48 h, 1 µM, compound concentration 1 uM, replicate 2
[11] = 48 h, 10 µM, compound concentration 10 uM, replicate 1
[12] = 48 h, 10 µM, compound concentration 10 uM, replicate 2

Cl.N#Cc1ccc2[nH]cc(CCCCN3CCN(c4ccc5oc(C(N)=O)cc5c4)CC3)c2c1 [VILAZODONE HYDROCHLORIDE]
Population Apoptotic (%) [1]: 42%
Population Fragmented Nuclei (%) [1]: 17%
Population Healthy Nuclei (%) [1]: 65%
Population Hoechst High Intensity Objects (%) [1]: 9%
Population Membrane Permeable-Phenotype (%) [1]: 4%
Population Mitochondria Different-Phenotype (%) [1]: 28%
Population Mitotic Cells (%) [1]: 57%
Population Normal (%) [1]: 90%
Population Pyknosed Nuclei (%) [1]: 17%
Population Tubulin-Different-Phenotype (%) [1]: 29%
Total Cell Count [1]: 129
Population Apoptotic (%) [2]: 27%
Population Fragmented Nuclei (%) [2]: 14%
Population Healthy Nuclei (%) [2]: 70%
Population Hoechst High Intensity Objects (%) [2]: 2%
Population Membrane Permeable-Phenotype (%) [2]: 6%
Population Mitochondria Different-Phenotype (%) [2]: 30%
Population Mitotic Cells (%) [2]: 72%
Population Normal (%) [2]: 97%
Population Pyknosed Nuclei (%) [2]: 15%
Population Tubulin-Different-Phenotype (%) [2]: 18%
Total Cell Count [2]: 50
Population Apoptotic (%) [3]: 39%
Population Fragmented Nuclei (%) [3]: 29%
Population Healthy Nuclei (%) [3]: 12%
Population Hoechst High Intensity Objects (%) [3]: 18%
Population Membrane Permeable-Phenotype (%) [3]: 42%
Population Mitochondria Different-Phenotype (%) [3]: 89%
Population Mitotic Cells (%) [3]: 60%
Population Normal (%) [3]: 81%
Population Pyknosed Nuclei (%) [3]: 58%
Population Tubulin-Different-Phenotype (%) [3]: 100%
Total Cell Count [3]: 120
Population Apoptotic (%) [4]: 67%
Population Fragmented Nuclei (%) [4]: 20%
Population Healthy Nuclei (%) [4]: 14%
Population Hoechst High Intensity Objects (%) [4]: 10%
Population Membrane Permeable-Phenotype (%) [4]: 38%
Population Mitochondria Different-Phenotype (%) [4]: 46%
Population Mitotic Cells (%) [4]: 32%
Population Normal (%) [4]: 89%
Population Pyknosed Nuclei (%) [4]: 64%
Population Tubulin-Different-Phenotype (%) [4]: 92%
Total Cell Count [4]: 72
Population Apoptotic (%) [5]: 56%
Population Fragmented Nuclei (%) [5]: 16%
Population Healthy Nuclei (%) [5]: 71%
Population Hoechst High Intensity Objects (%) [5]: 7%
Population Membrane Permeable-Phenotype (%) [5]: 2%
Population Mitochondria Different-Phenotype (%) [5]: 26%
Population Mitotic Cells (%) [5]: 43%
Population Normal (%) [5]: 92%
Population Pyknosed Nuclei (%) [5]: 12%
Population Tubulin-Different-Phenotype (%) [5]: 21%
Total Cell Count [5]: 120
Population Apoptotic (%) [6]: 60%
Population Fragmented Nuclei (%) [6]: 15%
Population Healthy Nuclei (%) [6]: 78%
Population Hoechst High Intensity Objects (%) [6]: 1%
Population Membrane Permeable-Phenotype (%) [6]: 3%
Population Mitochondria Different-Phenotype (%) [6]: 19%
Population Mitotic Cells (%) [6]: 40%
Population Normal (%) [6]: 98%
Population Pyknosed Nuclei (%) [6]: 6%
Population Tubulin-Different-Phenotype (%) [6]: 18%
Total Cell Count [6]: 54
Population Apoptotic (%) [7]: 61%
Population Fragmented Nuclei (%) [7]: 26%
Population Membrane Permeable-Phenotype (%) [7]: 53%
Population Mitochondria Different-Phenotype (%) [7]: 86%
Population Mitotic Cells (%) [7]: 38%
Population Pyknosed Nuclei (%) [7]: 64%
Population Tubulin-Different-Phenotype (%) [7]: 93%
Total Cell Count [7]: 135
Population Apoptotic (%) [8]: 75%
Population Fragmented Nuclei (%) [8]: 31%
Population Healthy Nuclei (%) [8]: 9%
Population Hoechst High Intensity Objects (%) [8]: 18%
Population Membrane Permeable-Phenotype (%) [8]: 30%
Population Mitochondria Different-Phenotype (%) [8]: 90%
Population Mitotic Cells (%) [8]: 24%
Population Normal (%) [8]: 81%
Population Pyknosed Nuclei (%) [8]: 59%
Population Tubulin-Different-Phenotype (%) [8]: 90%
Total Cell Count [8]: 79
Population Apoptotic (%) [9]: 38%
Population Fragmented Nuclei (%) [9]: 10%
Population Healthy Nuclei (%) [9]: 76%
Population Hoechst High Intensity Objects (%) [9]: 6%
Population Membrane Permeable-Phenotype (%) [9]: 8%
Population Mitochondria Different-Phenotype (%) [9]: 10%
Population Mitotic Cells (%) [9]: 61%
Population Normal (%) [9]: 93%
Population Pyknosed Nuclei (%) [9]: 12%
Population Tubulin-Different-Phenotype (%) [9]: 16%
Total Cell Count [9]: 121
Population Apoptotic (%) [10]: 40%
Population Fragmented Nuclei (%) [10]: 12%
Population Healthy Nuclei (%) [10]: 82%
Population Hoechst High Intensity Objects (%) [10]: 2%
Population Membrane Permeable-Phenotype (%) [10]: 9%
Population Mitochondria Different-Phenotype (%) [10]: 9%
Population Mitotic Cells (%) [10]: 60%
Population Normal (%) [10]: 97%
Population Pyknosed Nuclei (%) [10]: 4%
Population Tubulin-Different-Phenotype (%) [10]: 11%
Total Cell Count [10]: 49
Population Apoptotic (%) [11]: 91%
Population Fragmented Nuclei (%) [11]: 35%
Population Healthy Nuclei (%) [11]: 7%
Population Hoechst High Intensity Objects (%) [11]: 21%
Population Membrane Permeable-Phenotype (%) [11]: 87%
Population Mitochondria Different-Phenotype (%) [11]: 100%
Population Mitotic Cells (%) [11]: 8%
Population Normal (%) [11]: 78%
Population Pyknosed Nuclei (%) [11]: 56%
Population Tubulin-Different-Phenotype (%) [11]: 100%
Total Cell Count [11]: 174
Population Apoptotic (%) [12]: 89%
Population Fragmented Nuclei (%) [12]: 25%
Population Healthy Nuclei (%) [12]: 5%
Population Hoechst High Intensity Objects (%) [12]: 25%
Population Membrane Permeable-Phenotype (%) [12]: 75%
Population Mitotic Cells (%) [12]: 10%
Population Normal (%) [12]: 74%
Population Pyknosed Nuclei (%) [12]: 68%
Total Cell Count [12]: 120
